In ChEMBL document CHEMBL2021818, “Novel desosamine-modified 14- and 15-membered macrolides without antibacterial activity” (2012):
≈ marks a conversion by molar mass, not a printed value.

What was measured:
Assay type in all cases: functional
Staphylococcus aureus = experiment: Antibacterial activity against Staphylococcus aureus ATCC 13709 after 24 hrs at 37 degC by CLSI protocol based microdilution method; conditions: ATCC 13709, 24 h
In short: (§1)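 Macrolide-susceptible strains, broth microdilution MIC per CLSI. Media: Mueller–Hinton broth (MHB) for S. aureus and M. catarrhalis, MHB plus 5% horse serum for streptococci, Haemophilus test medium for H. influenzae. Compounds dissolved in DMF (5 mg/mL stock) and serially twofold diluted in medium over 64 to 0.125 µg/mL. MIC read after 24 h incubation at 37 °C.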

Moraxella catarrhalis = experiment: Antibacterial activity against Moraxella catarrhalis ATCC 23246 after 24 hrs at 37 degC by CLSI protocol based microdilution method; conditions: ATCC 23246, 24 h; in short: as §1
Haemophilus influenzae = experiment: Antibacterial activity against Haemophilus influenzae ATCC 49247 after 24 hrs at 37 degC by CLSI protocol based microdilution method; conditions: ATCC 49247, 24 h; in short: as §1
Streptococcus pneumoniae = experiment: Antibacterial activity against Streptococcus pneumoniae ATCC […] after 24 hrs at 37 degC by CLSI protocol based microdilution method; in short: as §1
Streptococcus pyogenes = experiment: Antibacterial activity against Streptococcus pyogenes ATCC 700294 after 24 hrs at 37 degC by CLSI protocol based microdilution method; conditions: ATCC 700294, 24 h; in short: as §1

## CC[C@H]1OC(=O)[C@H](C)[C@@H](O[C@H]2C[C@@](C)(OC)[C@@H](O)[C@H](C)O2)[C@H](C)[C@@H](O[C@@H]2O[C@H](C)C[C@H](N(C)C)[C@H]2O)[C@](C)(OC)C[C@@H](C)C(=O)[C@H](C)[C@@H](O)[C@]1(C)O [CLARITHROMYCIN]
Staphylococcus aureus
  MIC: 0.25 µg/mL (≈ 0.334 µM)
Moraxella catarrhalis
  MIC: < 0.125 µg/mL
Haemophilus influenzae
  MIC: 8 µg/mL (≈ 10.7 µM)
Streptococcus pneumoniae
  MIC: < 0.125 µg/mL
Streptococcus pyogenes
  MIC: < 0.125 µg/mL
